Bioassay records deposited in PubChem BioAssay by Sanford-Burnham Center for Chemical Genomics.
SENP8 block-1 = inhibitors of human SENP8 protease. Q96LD8. purified SENP8, Z-RLRGG-aminoluciferin cleavage, luminescence. inhibition, % at 10 µM. 330,000 tested, 1.2% active; in the data active = inhibition above about 50%
Target sequence (Q96LD8 whole entry, looked up): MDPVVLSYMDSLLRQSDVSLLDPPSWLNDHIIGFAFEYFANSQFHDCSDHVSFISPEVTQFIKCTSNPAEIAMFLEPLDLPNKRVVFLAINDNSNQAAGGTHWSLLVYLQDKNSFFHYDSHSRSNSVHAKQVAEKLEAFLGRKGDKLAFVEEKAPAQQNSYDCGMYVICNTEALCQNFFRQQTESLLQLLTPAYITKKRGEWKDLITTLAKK
SENP1 FRET inh = blocks the human SENP1 SUMO protease catalytic domain. recombinant SENP1 catalytic domain, CyPet-SUMO1-YPet FRET cleavage. Q9P0U3. 360,000 tested, 0.21% active. inhibition, % at 10 µM;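 active = inhibition at least 30% at 10 µM, raw YFP signal under a set limit, fluorescence ratio 0.5 to 1.5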;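 note: 0% = enzyme with DMSO and 100% = no enzyme wells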
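Compound: 10 µM single point, 0.5% DMSO; Test system: hSENP1 catalytic domain, recombinant; Timing: 50 min reaction at room temperature; Technique: FRET, CFP and YFP emission; Control set: no-enzyme wells low, DMSO-plus-enzyme wells high control.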
SENP7 block = SENP7 protease inhibition; recombinant SENP7, Z-RLRGG-aminoluciferin luminescence, 40 min; inhibition, % at 5 µM; 330,000 tested, 1.5% active;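 active = inhibition above about 50% at the single test dose, limit read from the data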;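 note: plate controls were DMSO with enzyme for no effect and no enzyme buffer wells for full effect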
SENP6 inh = SENP6 protease inhibition. Recombinant SENP6 catalytic domain, aminoluciferin luminescence. inhibition, % at 10 µM. 330,000 tested, 1.8% active. AID 2599;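 active = inhibition above about 50% at the single tested dose, limit read from the data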;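 note: plate controls were DMSO wells with enzyme for no effect and DMSO wells lacking enzyme for full effect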
SENP8 block-2 = SENP8 (human) protease inhibition. Q96LD8. inhibition, % at 20 µM. AID 602440. recombinant SENP8, Nedd8 substrate fluorescence. 360,000 tested, 0.64% active; in the data active = inhibition mostly above about 40%, no sharp cut-off; inactive = mostly below about 27%
SENP8 conf = confirmation of human SENP8 protease inhibitors; shares compounds with SENP7 block; Recombinant SENP8, Z-RLRGG-aminoluciferin luminescence, 60 min; inhibition, % at 12.5 µM; 6,200 tested, 40% active;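 active = mean inhibition across replicates above about 50%, limit read from the data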
SENP6 confirm = human SENP6 inhibition, confirmed; shares compounds with SENP7 block; recombinant SENP6, Z-RLRGG-aminoluciferin luminescence; inhibition, % at 12.5 µM; 6,200 tested, 58% active; AID 488915
SENP7 conf = confirmation of human SENP7 protease inhibitors | recombinant SENP7, Z-RLRGG-aminoluciferin luminescence, 40 min | AID 488917 | 6,200 tested, 69% active | shares compounds with SENP7 block | inhibition, % at 12.5 µM
Casp3 SENP sel = caspase-3 inhibition (SENP selectivity assay). shares compounds with SENP7 block. purified caspase-3, Z-DEVD-aminoluciferin luminescence, 60 min. inhibition, % at 12.5 µM. 6,200 tested, 60% active. AID 488918;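 active = mean inhibition above about 50%, limit read from the data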;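 note: plate controls were enzyme with DMSO for no effect and wells without caspase-3 for full effect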
Target sequence (P42574 28-227 limits assumed): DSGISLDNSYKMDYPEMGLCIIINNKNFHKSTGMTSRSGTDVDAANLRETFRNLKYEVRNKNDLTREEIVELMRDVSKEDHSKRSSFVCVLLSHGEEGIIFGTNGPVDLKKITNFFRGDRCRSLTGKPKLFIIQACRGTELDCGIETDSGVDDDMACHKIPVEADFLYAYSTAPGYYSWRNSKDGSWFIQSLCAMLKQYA
Luc interf = counter-screen for SENP inhibitors: luminescence interference; shares compounds with SENP7 block; Pre-incubated SENP8/Z-RLRGG-aminoluciferin, luciferase luminescence interference; inhibition, % at 12.5 µM; 6,200 tested, 39% active; AID 488919;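 active = mean inhibition above about 50% when retested at one dose, limit read from the data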;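 note: plate controls were DMSO wells with completed reaction for no effect and substrate without enzyme for full effect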
* marks the source's active call; other numbers are inactive results; . = not tested or not shown. Rows were chosen to be rich in hits. Some 2.5% of all compounds tested hit in one or more screens of this group.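 Rule for the calls, unless noted: active = mean inhibition above about 50% in the one-dose retest (limit read from the data); inactive = the rest.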

SMILES	SENP8 block-1	SENP1 FRET inh	SENP7 block	SENP6 inh	SENP8 block-2	SENP8 conf	SENP6 confirm	SENP7 conf	Casp3 SENP sel	Luc interf
CCCS(=O)(=O)c1nc(S(=O)(=O)c2ccc(C)cc2)c(NCCN2CCOCC2)s1	5	-9	6	104*	25	9	2	-6	0	-3
Cc1nc(NC(=O)COc2ccccc2)sc1C(=O)Nc1cccc(Cl)c1	2	2	47	-2	-40	.	.	.	.	.
Cc1ccc(NC2=Nc3ccccc3CC2)cc1	43	-1	37	52*	12	64*	61*	88*	84*	42
O=[N+]([O-])c1ccccc1S(=O)(=O)N1CCN(S(=O)(=O)c2ccc3c(c2)OCCO3)CC1	3	0	-4	4	-5	.	.	.	.	.
CCc1ccc(/C=C2/SC(=S)N(CCC(=O)Nc3cccc(C(=O)O)c3)C2=O)cc1	79*	3	52*	38	21*	28	24	22	32	17
COc1ccc(C(=O)N/N=C(\C)c2ccccn2)cc1OC	-10	2	-10	6	3	.	.	.	.	.
O=C(O)c1cc(N/N=C/c2ccc3c(c2)OCO3)ccc1Cl	69*	-2	7	66*	-73	3	81*	95*	63*	83*
CCc1ccc(OCC(=O)N/N=C2\CC(=O)c3ccccc32)cc1	24	14	17	53*	41*	28	66*	16	18	4
O=c1cc(CN(Cc2ccccc2)Cc2ccccc2)c2c(ccc3ccccc32)o1	.	-20	.	.	-107	.	.	.	.	.
CCOC(=O)CN1N=C(/C=C/c2ccc(C)cc2)CCC1=O	-5	3	-1	0	16	.	.	.	.	.
N/C(=N\OC(=O)c1cc(Cl)ccc1Cl)c1cccnc1	-10	4	0	-14	19	.	.	.	.	.
O=C(O)c1cccc(NC(=O)c2cccc(NC(=O)C3CCCO3)c2)c1 (stereo not drawn)	55*	0	-15	63*	14	74*	72*	90*	69*	54*
CC1(C(=O)NC2CCCCC2)CCC(=O)N1CC(F)(F)F (stereo not drawn)	.	1	.	.	9	.	.	.	.	.
O=C1c2ccccc2C(=O)C12OC2c1cccc2ccccc12 (stereo not drawn)	53*	1	0	87*	93*	72*	88*	78*	3	10
Cc1cc(C=C2C(=O)c3ccccc3C2=O)c(C)n1-c1cccc(C(=O)O)c1	90*	-26	51*	91*	-9	97*	98*	101*	95*	92*
CC(C)C(=O)Nc1nnc(-c2ccco2)s1	-7	0	-7	-31	-19	.	.	.	.	.
CC(NC(=O)C1CCN(C(=O)Nc2ccccc2)CC1)c1ccccc1 (stereo not drawn)	1	2	-6	-9	-2	.	.	.	.	.
O=C(Cc1ccc(Cl)c(Cl)c1)Nc1ccc2[nH]c(=O)[nH]c2c1	-2	-11	0	27	-80	.	.	.	.	.
CCOc1ccc(/C=N/NC(=O)c2[nH]ncc2Br)c(O)c1	98*	-104	102*	99*	-7	99*	100*	103*	99*	52*
COc1cc(C(=O)O/N=C(\N)c2ccccn2)cc(OC)c1OC	7	2	2	-3	4	.	.	.	.	.
CCc1ccccc1NC(=O)CN(C)C(=O)COC(=O)c1ccccc1Cl	3	0	-1	0	12	.	.	.	.	.
Cc1occc1C(=O)N/N=C/c1ccc(-c2ccccc2)cc1	97*	2	100*	99*	18	71*	100*	103*	98*	70*
COc1ccc(-c2cc(=O)c3cc(OC)ccc3o2)cc1	88*	-2	98*	92*	-173	9	35	4	25	6
